Among the data in ChEMBL document CHEMBL5712078, “BRD9 Inhibition, Alone or in Combination with Cytostatic Compounds as a Therapeutic Approach in Rhabdoid Tumors” (Int J Mol Sci, 2017) are Activity, IC50 and CI values, retold here.

pIC50: −log10 of the molar value. Calls of active or inactive are those of the source. The calls are words filed in the database; no cut-off is given here.

Experiment [1] relates to BT-12. The experiment in a line: Induction of apoptosis in human BT-12 cells assessed as necrotic cells at 20 uM incubated for 72 hrs by flow cytometry analysis (Rvb= 9.1+/-2.8 %). The experiment is classed as functional. In outline:
(§1)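 Annexin V/PI flow assay. G401 at 10,000 cells/mL and BT12 or Chla266 at 30,000 cells/mL were seeded in 12-well plates. Next day medium was replaced with medium holding I-BRD9 or BI-9564 at 0, 5, 10 or 20 µM final for 72 h. Cells were washed in PBS, stained with FITC-Annexin V and propidium iodide for 15 min in the dark at room temperature, then read by flow cytometry. Percentage of dead cells, n ≥3, mean ± SD, one-way ANOVA versus control.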

Experiment [2] deals with BT-12. The experiment is described as follows: Induction of apoptosis in human BT-12 cells assessed as necrotic cells at 5 uM incubated for 72 hrs by flow cytometry analysis (reference value: 9.1+/-2.8 %). The experiment is classed as functional. In outline:
as §1
A general note: Flow cytometry measures light scatter and fluorescence of single cells or particles in a stream.

In experiment [3] the test system is G-401. The experiment is described as follows: Induction of cell cycle arrest in human G-401 cells assessed as accumulation of cells at G1 phase at 10 uM incubated for 72 hrs by flow cytometry analysis (Rvb =46.7+/-1.9 %). In kind it is functional. A digest of the protocol:
(§2)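 72 h DAPI flow-cytometry cell-cycle assay. Chla266 in IMDM/20% FBS seeded at 30,000 cells/mL; G401 in DMEM/10% FBS at 10,000 cells/mL; 1 mL/well, 37 °C, 5% CO2. Next day the medium was replaced with inhibitor at final 0, 5, 10 or 20 µM. Cells were harvested, PBS-washed, and the G1 percentage was read. n ≥ 3, mean ± SD, one-way ANOVA vs control.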

Experiment [4] concerns G-401. The experiment is described as follows: Anti-proliferative activity against human G-401 cells assessed as cell viability incubated for 72 hrs by MTT assay. The note with it: G-401, 72 h. The experiment is classed as functional, cell-based. In outline:
(§3)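 MTT proliferation assay. Cells were seeded at 3000 (BT16, KD, G401) or 5000 (BT12, Chla266) cells per well and drug was added after 24 h, final 0.001–100 µM. Read at 72 or 144 h; 144 h wells got fresh medium and drug on day 3. MTT for 3 h, formazan dissolved in isopropanol/0.04 N HCl, absorbance at 570/630 nm. Technical triplicates, ≥3 independent runs, IC50 derived.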

The subject of experiment [5] is BT-12. The experiment is described as follows: Induction of apoptosis in human BT-12 cells assessed as necrotic cells at 10 uM incubated for 72 hrs by flow cytometry analysis (reference value: 9.1+/-2.8 %). In kind it is functional. In outline: as §1
The test system of experiment [6] is BT-12. The experiment is described as follows: Induction of cell cycle arrest in human BT-12 cells assessed as accumulation of cells at G1 phase at 10 uM incubated for 72 hrs by flow cytometry analysis (reference value: 69+/-1.9%). In kind it is functional. A digest of the protocol: (§4)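 Cell cycle. Seeding and 72 h treatment as for the apoptosis assay, with I-BRD9 or BI-9564 at 0, 5, 10 or 20 µM final. A 100 µL cell suspension was stained with DAPI and read by flow cytometry. Percentage of cells in G1, n ≥3, mean ± SD, one-way ANOVA versus control.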

The test system of experiment [7] is BT-12. The experiment in a line: Induction of cell cycle arrest in human BT-12 cells assessed as accumulation of cells at G1 phase at 5 uM incubated for 72 hrs by flow cytometry analysis (Rvb =69+/-1.9%). The experiment is classed as functional. In outline: as §4
Experiment [8] relates to BT-12. The experiment in a line: Induction of cell cycle arrest in human BT-12 cells assessed as accumulation of cells at G1 phase incubated for 72 hrs by flow cytometry analysis. The following applies: dose 5-20 µM. In kind it is functional, cell-based. A digest of the protocol:
as §4

The test system of experiment [9] is G-401. The experiment in a line: Induction of apoptosis in human G-401 cells assessed as necrotic cells incubated for 72 hrs by flow cytometry analysis. The experiment is classed as functional, cell-based. The note with it: dose 5-20 µM. A digest of the protocol: as §1
The subject of experiment [10] is CHLA-266. The experiment is described as follows: Induction of apoptosis in human CHLA-266 cells assessed as necrotic cells at 10 uM incubated for 72 hrs by flow cytometry analysis (Rvb= 5.0+/-0.3 %).
Experiment [11] has as its system CHLA-266. The experiment is described as follows: Cytotoxicity against human CHLA-266 cells assessed as change in cell viability at 5 to 20 uM treated for 72 hrs. In kind it is functional, cell-based. The note with it: dose 5-20 µM. A digest of the protocol: as §1
Experiment [12] has as its system G-401. The experiment is described as follows: Anti-proliferative activity against human G-401 cells assessed as cell viability incubated for 144 hrs by MTT assay. The experiment is classed as functional, cell-based. The note with it: G-401, 144 h. In outline:
as §3
(In general: Tetrazolium assays rely on reduction of a dye to a coloured formazan, in cell work by metabolically active cells.)

Experiment [13] relates to G-401. The experiment in a line: Anti-proliferative activity against human G-401 cells assessed as inhibition cell growth incubated for 72 hrs in presence of doxorubicin by MTT-based Chou-Talalay method. In kind it is functional. The following applies: G-401, 72 h. A digest of the protocol:
(§5)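 Combination MTT assay. I-BRD9 and carboplatin, doxorubicin or vincristine were given together at a fixed 10:1 ratio, with cytostatics 0.0001–10 µM final, added 24 h after seeding. MTT read-out at 570/630 nm after 3 h formazan solubilisation. Combination index from the Chou–Talalay median-effect method: CI <1 synergism, CI >1 antagonism. n ≥3.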

The test system of experiment [14] is BT-12. The experiment is described as follows: Anti-proliferative activity against human BT-12 cells assessed as cell viability incubated for 144 hrs by MTT assay. The experiment is classed as functional, cell-based. The following applies: BT-12, 144 h. A digest of the protocol:
as §3

Experiment [15] has as its system G-401. The experiment is described as follows: Induction of apoptosis in human G-401 cells assessed as necrotic cells at 20 uM incubated for 72 hrs by flow cytometry analysis (Rvb= 5.7+/-1.9 %). The experiment is classed as functional. A digest of the protocol: as §1
For experiment [16], the system named is CHLA-266. The experiment is described as follows: Induction of cell cycle arrest in human CHLA-266 cells assessed as accumulation of cells at G1 phase at 20 uM incubated for 72 hrs by flow cytometry analysis (reference value: 74.2+/-3.6%). In kind it is functional. A digest of the protocol:
as §4

Experiment [17] deals with G-401. The experiment is described as follows: Induction of cell cycle arrest in human G-401 cells assessed as accumulation of cells at G1 phase incubated for 72 hrs by flow cytometry analysis. The note with it: dose 5-20 µM. In kind it is functional, cell-based. A digest of the protocol:
as §2

Experiment [18] deals with G-401. The experiment is described as follows: Synergistic cytotoxicity against human G-401 cells assessed as combination index incubated for 72 hrs in presence of carboplatin by MTT-based Chou-Talalay method. In kind it is functional. In outline: (§6)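 MTT combination assay. BT12 in IMDM/20% FBS at 5000 cells/well; G401 in DMEM/10% FBS. Drugs added 24 h after seeding, with I-BRD9 and cytostatic at a fixed 10:1 ratio (final ranges 0.001–100 µM and 0.0001–10 µM). After 72 h: MTT for 3 h, dissolved in isopropanol/0.04 N HCl, read at 570/630 nm. Technical triplicates, ≥3 independent runs; combination index by Chou–Talalay median-effect analysis.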

Experiment [19] deals with BT-12. The experiment is described as follows: Synergistic cytotoxicity against human BT-12 cells assessed as combination index incubated for 72 hrs in presence of vincristine by MTT-based Chou-Talalay method. The experiment is classed as functional. In outline:
as §6

For experiment [20], the system named is BT-12. The experiment is described as follows: Induction of cell cycle arrest in human BT-12 cells assessed as accumulation of cells at G1 phase at 20 uM incubated for 72 hrs by flow cytometry analysis (reference value: 69+/-1.9%). The experiment is classed as functional. In outline:
as §4

Experiment [21] has as its system G-401. The experiment in a line: Synergistic cytotoxicity against human G-401 cells assessed as combination index incubated for 72 hrs in presence of doxorubicin by MTT-based Chou-Talalay method. The experiment is classed as functional. In outline:
as §6

For experiment [22], the system named is G-401. The experiment is described as follows: Anti-proliferative activity against human G-401 cells assessed as inhibition cell growth incubated for 72 hrs in presence of carboplatin by MTT-based Chou-Talalay method. The experiment is classed as functional. The note with it: G-401, 72 h. In outline:
as §5

Experiment [23] relates to CHLA-266. The experiment in a line: Induction of apoptosis in human CHLA-266 cells assessed as necrotic cells incubated for 72 hrs by flow cytometry analysis. The experiment is classed as functional, cell-based. The following applies: dose 5-20 µM. A digest of the protocol:
as §1

The subject of experiment [24] is CHLA-266. The experiment is described as follows: Induction of apoptosis in human CHLA-266 cells assessed as necrotic cells at 20 uM incubated for 72 hrs by flow cytometry analysis (Rvb= 5.0+/-0.3 %).

As to `CCn1cc(-c2cccc(C(F)(F)F)c2)c2sc(C(=N)NC3CCS(=O)(=O)CC3)cc2c1=O`, the Activity came to 34.6% in [1]; 19.9% in [2]; 67.1% in experiment [3]; 17.6% in experiment [5]; 80.1% in experiment [6]; 75% in experiment [7]. Also, the Activity result was “Dose-Dependent Effect” in experiment [8]; “Dose-Dependent Effect” in experiment [9]; 11.7% in experiment [10]; 70.8% in [15]; 89.3% in experiment [16]; “Dose-Dependent Effect” in experiment [17]. Further, the Activity in [20] is 85.6%; in experiment [23], “Dose-Dependent Effect”; in experiment [24], 25%. Further, the pIC50 in [4] is 4.87; in experiment [12], 5.21; in [13] it was 7.02; in experiment [14], 5.09; in experiment [22], 5.04. Moreover, the outcome in [11] was Active. Also, the CI came to 0.37 in experiment [18], 96.1 in [19] and 1.2 in experiment [21].

As usually defined, the pIC50 is the negative decadic logarithm of the IC50, by convention in mol/L.
